# Test results published in PubChem BioAssay.
# Calls of active or inactive are those of the source. Rule as the data show it, unless noted: active = inhibition above about 30%; inactive = the rest.
# Key:
# [1] = Her2 expression decrease, cell viability multiplex – SKBR3 breast tumor cells, AlphaScreen, ATP viability, primary screen (AID 461;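 active = Her2 level under about 52% in both replicate screens, with viability over 70% of control, limit read from the data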;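 as to Her2 level: lower value means less Her2 protein in the cells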;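 as to viability: percent of carrier control wells set as 100% viability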); conditions: SKBR3 Her2 protein level, 18-24 h, measured here: SKBR3 viability, ATP luminescence, at 10 µM
# [2] = molecular target: Receptor tyrosine-protein kinase erbB-2 (Homo sapiens) (UniProt P04626); assay: as above; conditions: 18-24 h, at 10 µM, stronger effect = lower value
# Chain of Receptor tyrosine-protein kinase erbB-2 (Homo sapiens) (P04626 whole entry, looked up): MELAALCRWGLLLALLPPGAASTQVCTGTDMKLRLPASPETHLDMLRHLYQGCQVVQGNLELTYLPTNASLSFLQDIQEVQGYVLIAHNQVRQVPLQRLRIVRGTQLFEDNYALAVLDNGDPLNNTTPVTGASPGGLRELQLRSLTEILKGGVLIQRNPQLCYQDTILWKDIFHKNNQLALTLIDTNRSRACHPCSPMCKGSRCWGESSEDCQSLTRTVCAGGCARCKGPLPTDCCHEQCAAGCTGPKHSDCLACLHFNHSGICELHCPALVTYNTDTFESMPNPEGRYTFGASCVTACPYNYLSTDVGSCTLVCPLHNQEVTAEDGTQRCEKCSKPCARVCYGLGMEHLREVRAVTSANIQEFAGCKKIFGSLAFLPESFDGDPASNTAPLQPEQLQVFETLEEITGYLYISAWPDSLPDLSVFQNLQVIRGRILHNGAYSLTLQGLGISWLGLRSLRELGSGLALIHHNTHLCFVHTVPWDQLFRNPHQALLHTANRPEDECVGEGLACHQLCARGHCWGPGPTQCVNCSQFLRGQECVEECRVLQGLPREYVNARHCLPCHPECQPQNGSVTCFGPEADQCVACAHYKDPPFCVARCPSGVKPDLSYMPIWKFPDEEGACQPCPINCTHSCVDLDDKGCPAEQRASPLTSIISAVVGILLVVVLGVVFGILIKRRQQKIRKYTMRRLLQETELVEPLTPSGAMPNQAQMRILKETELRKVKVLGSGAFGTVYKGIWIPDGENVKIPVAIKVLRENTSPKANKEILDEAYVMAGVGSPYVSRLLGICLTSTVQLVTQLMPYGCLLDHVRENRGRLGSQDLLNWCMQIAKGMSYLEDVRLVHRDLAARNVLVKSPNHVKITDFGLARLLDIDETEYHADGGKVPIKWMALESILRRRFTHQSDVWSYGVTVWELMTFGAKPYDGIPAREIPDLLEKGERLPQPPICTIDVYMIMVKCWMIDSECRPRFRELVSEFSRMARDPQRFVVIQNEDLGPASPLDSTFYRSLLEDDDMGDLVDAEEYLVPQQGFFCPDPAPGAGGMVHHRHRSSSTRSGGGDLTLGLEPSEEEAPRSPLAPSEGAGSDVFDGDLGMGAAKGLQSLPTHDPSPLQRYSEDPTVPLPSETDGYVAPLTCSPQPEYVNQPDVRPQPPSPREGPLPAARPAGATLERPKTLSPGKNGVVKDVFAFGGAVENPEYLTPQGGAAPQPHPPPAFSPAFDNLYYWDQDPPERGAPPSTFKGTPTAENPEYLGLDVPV
# [3] = reduced viability of SK-BR-3 breast cancer cells – cell-based, 24 h, human, pilot screen (AID 572;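 active = viability at or below 10% of carrier control in both of two separate runs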;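 also: compound exposure lasted between 18 and 24 h rather than exactly 24 h; 100% = carrier-treated control wells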); conditions: SK-BR-3 viability, CellTiter-Glo luminescence, at 10 µM, stronger effect = lower value
# [4] = HUVEC growth inhibition – cell-based, human, primary screen (AID 575;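 active = viability at or below 30% in both replicate assays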;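 also: 100% = median of untreated cell wells with 0.1% DMSO on each plate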); conditions: HUVEC proliferation, CellTiter-Glo luminescence, 72 h; at 10 µM; stronger effect = lower value
# Method in brief: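 Test system: HUVEC primary cells. Quantity: 1250 endothelial cells in each well. Dosing: single-point 10 µM, DMSO 0.1% final. Incubation: 72 h treatment at 37 °C. Measured by: CTG luminescence. Control set: DMSO cell controls and MePR drug controls. Plate: collagen-coated 384-well format.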
# [5] = H69AR cell proliferation blockers – human, duplicate replicates, primary screen (AID 580;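 active = viability at or under a set limit in both replicates, limit being median viability minus 3 SD, cut at about 48% in these data, passing the limit was not always enough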;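 also: 100% = mean luminescence of untreated wells and 0% = no signal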); conditions: H69AR lung tumor cells viability, ATP luminescence, 72 h; at 10 µM; stronger effect = lower value
# [6] = MRP1 drug-resistance reversers in H69AR cells – cell-based, doxorubicin co-treatment, pilot screen (AID 601;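 active = viability loss from added drug above about 55%, and viability with drug at most 40%, in both replicates, limit read from the data, passing the limit was not always enough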); conditions: CellTiter-Glo, 72 h, at 10 µM; for differential viability (reversal): stronger effect = higher value
# [7] = yeast transport mutant growth inhibition pilot in 384-well plates, post-Golgi transport modulator project (AID 636; in the data active = inhibition above about 31%); conditions: absorbance 615 nm, about 18 h, stronger effect = higher value
# [8] = growth suppression of yeast trafficking mutant, preliminary HTS, modulators of trafficking downstream of Golgi apparatus project, 1536-format plate, OD 615 nm (AID 637); conditions: yeast transport mutant growth, absorbance 615 nm, 18 h; stronger effect = higher value
# [9] = H69AR cells + 2 uM doxorubicin, measured here: viability with 2 uM doxorubicin, stronger effect = lower value
# [10] = H69AR cells, compound alone cytotoxicity
SMILES,viability [1] [%],Her2 level [2],viability [3],viability [4],viability [5],differential viability (reversal) ([6]; H69AR cells + 2 uM doxorubicin),"viability [6, 9] [%]","viability [6, 10] [%]",inhibition [7],inhibition [8]
COc1ccccc1N(CC(=O)NCc1ccccc1)S(C)(=O)=O,103,92.5% (inactive),103% (inactive),106% (inactive),97% (inactive),3.07% (inactive),93.9,97,-9.19% (inactive),-7.33% (inactive)
CCn1cc(C(=O)Nc2cc3c(cc2NC(C)=O)OCCO3)c(=O)c2ccc(C)nc21,96.5,100% (inactive),96.5% (inactive),106% (inactive),91% (inactive),-4.02% (inactive),95,91,-6.13% (inactive),0.48% (inactive)
CC(C)COc1ccc(C2NC(=O)NC2=O)cc1 (stereo not given),85.5,106% (inactive),85.5% (inactive),96.3% (inactive),103% (inactive),-0.53% (inactive),103,103,-0.52% (inactive),-8.67% (inactive)
COc1ccccc1NC(=O)CSC1CC(=O)N(c2ccc3c(c2)OCO3)C1=O (stereo not given),98,82.5% (inactive),98% (inactive),96.5% (inactive),99.4% (inactive),0.975% (inactive),98.4,99.4,-4.53% (inactive),0.16% (inactive)
Nc1nnnn1/N=C/c1ccccc1OCc1ccccc1,118,96.5% (inactive),118% (inactive),78.9% (inactive),95.3% (inactive),8.29% (inactive),87,95.3,-4.13% (inactive),2.42% (inactive)
CCn1c(=O)cc(SCC(=O)N2CCOCC2)c2ccccc21,92,75% (inactive),92% (inactive),63.1% (inactive),85.4% (inactive),17.4% (inactive),68,85.4,-6.05% (inactive),-3.45% (inactive)
CCOc1nc(SCCOc2ccccc2)nc(N(C)C)n1,96,115% (inactive),96% (inactive),72.4% (inactive),107% (inactive),4.17% (inactive),102,107,-1.84% (inactive),-3.5% (inactive)
CCn1c(SCC(=O)N2CCCc3ccccc32)nnc1-c1cccs1,85.5,72.5% (inactive),85.5% (inactive),83.3% (inactive),87.5% (inactive),5.33% (inactive),82.2,87.5,-5.87% (inactive),0.16% (inactive)
COc1ccc(OCC(O)Cn2c(Br)nc3c2c(=O)[nH]c(=O)n3C)cc1 (stereo not given),84,72% (inactive),84% (inactive),62.8% (inactive),28.5% (active),-28.6% (inactive),57.1,28.5,-4.4% (inactive),10.7% (inactive)
Cc1ccc(OC(=O)CCC(=O)OCCCC(F)(F)C(F)(F)F)cc1,102,104% (inactive),102% (inactive),91.2% (inactive),94.3% (inactive),3.79% (inactive),90.5,94.3,-1.76% (inactive),-1.64% (inactive)
COc1ccc(C)cc1S(=O)(=O)N(C)CC(=O)Nc1ccc2c(c1)OCCO2,92,92% (inactive),92% (inactive),107% (inactive),89.1% (inactive),5.96% (inactive),83.2,89.1,-5.33% (inactive),-12.5% (inactive)
CN(Cc1ccccc1)Cc1nc2c(c(=O)n(C)c(=O)n2C)n1Cc1ccc(Cl)cc1,67.5,102% (inactive),67.5% (inactive),84.1% (inactive),86% (inactive),1.76% (inactive),84.2,86,-0.67% (inactive),7.05% (inactive)
Cc1ccc(S(=O)(=O)Cc2ccc(C(=O)NCCCN3CCN(C)CC3)o2)cc1,104,99.5% (inactive),104% (inactive),96.9% (inactive),103% (inactive),11% (inactive),92.1,103,-0.66% (inactive),-5.64% (inactive)
O=C(CSc1nnc(-c2ccco2)c(-c2ccco2)n1)Nc1ccccc1,102,64% (inactive),102% (inactive),89.2% (inactive),77.6% (inactive),-12.2% (inactive),89.8,77.6,2.63% (inactive),9.03% (inactive)
O=C1c2ccccc2C(=O)N1C/C=C/c1ccccc1,81,75% (inactive),81% (inactive),78.2% (inactive),96.7% (inactive),7.29% (inactive),89.5,96.7,-3.47% (inactive),-1.29% (inactive)
O=C(O)CC1NC(=O)N(c2ccccc2)C1=O (stereo not given),108,85% (inactive),108% (inactive),109% (inactive),99.3% (inactive),7.85% (inactive),91.5,99.3,-5.33% (inactive),0% (inactive)
CN1CCN(S(=O)(=O)c2ccc(Sc3nnc(-c4cccs4)n3-c3ccccc3)nc2)CC1,120,87.5% (inactive),120% (inactive),89.4% (inactive),85.7% (inactive),3.53% (inactive),82.2,85.7,-5.27% (inactive),-10% (inactive)
Cc1ccccc1CNS(=O)(=O)c1ccc2c(c1)OCCO2,95.5,104% (inactive),95.5% (inactive),83.6% (inactive),109% (inactive),17.3% (inactive),92,109,-5.47% (inactive),-6.77% (inactive)
CCCC(=O)N(Cc1cc2ccccc2[nH]c1=O)c1ccccc1OC,97,94.5% (inactive),97% (inactive),105% (inactive),105% (inactive),5.2% (inactive),99.5,105,-0.26% (inactive),12.3% (inactive)
CC(C)(C)NC(=O)COC(=O)c1ccc(O)cc1,100,104% (inactive),100% (inactive),103% (inactive),98.9% (inactive),-3.93% (inactive),103,98.9,-2.99% (inactive),-1.27% (inactive)
COc1ccccc1OCCn1c(=O)sc2ccccc21,95,93% (inactive),95% (inactive),89.6% (inactive),99.6% (inactive),-8.55% (inactive),108,99.6,-1.05% (inactive),-7.94% (inactive)
Cc1cc(C(=O)CN2C(=O)c3ccccc3C2=O)c(C)n1Cc1cccs1,122,99% (inactive),122% (inactive),111% (inactive),86.3% (inactive),3.23% (inactive),83,86.3,-9.45% (inactive),0% (inactive)
CCOc1cc(C(=O)N2CCN=C2SC)cc(OCC)c1OCC,91.5,83% (inactive),91.5% (inactive),87.4% (inactive),105% (inactive),10.1% (inactive),95.2,105,-4.73% (inactive),9.05% (inactive)
O=C(NCC(F)(F)F)N1CCOCC1,96,85.5% (inactive),96% (inactive),89.5% (inactive),100% (inactive),8.42% (inactive),91.8,100,-6.71% (inactive),-6.19% (inactive)
CSCSC1=C(C#N)C(c2ccc(Cl)cc2)C(C(C)=O)=C(C)N1 (stereo not given),106,94.5% (inactive),106% (inactive),64.3% (inactive),75.2% (inactive),-5.35% (inactive),80.6,75.2,-5.32% (inactive),1.31% (inactive)
COc1ccc(C(=O)NCCn2ccc3ccccc32)c(OC)c1,95,81% (inactive),95% (inactive),88.7% (inactive),87.7% (inactive),-0.23% (inactive),87.9,87.7,-6.49% (inactive),1.11% (inactive)
O=C(Cn1c(SCC(=O)N2CCCc3ccccc32)nc2ccccc21)N1CCCC1,94,96% (inactive),94% (inactive),104% (inactive),98.3% (inactive),4.66% (inactive),93.6,98.3,-6.05% (inactive),-2.38% (inactive)
Cc1nn(Cc2ccc(C(=O)NC3CCCCC3)o2)c(C)c1Br,94.5,90% (inactive),94.5% (inactive),86.9% (inactive),92.9% (inactive),-5.8% (inactive),98.7,92.9,-3.29% (inactive),-5.17% (inactive)
